Reference: ChEMBL document CHEMBL1147671, “Application of the Goldilocks effect to the design of potent and selective inhibitors of phenylethanolamine N-methyltransferase: balancing pKa and steric effects in the optimization of 3-methyl-1,2,3,4-tetrahydroisoquinoline inhibitors by beta-fluorination” (J Med Chem, 2006)

Key:
[1] = target: T1, Adrenergic receptor alpha-2 (Rattus norvegicus, UniProt P22086+P19328+P22909); assay: Displacement of [3H]clonidine from alpha-2 adrenergic receptor in Sprague-Dawley rat cortex
T1 sequence (P22086 whole entry): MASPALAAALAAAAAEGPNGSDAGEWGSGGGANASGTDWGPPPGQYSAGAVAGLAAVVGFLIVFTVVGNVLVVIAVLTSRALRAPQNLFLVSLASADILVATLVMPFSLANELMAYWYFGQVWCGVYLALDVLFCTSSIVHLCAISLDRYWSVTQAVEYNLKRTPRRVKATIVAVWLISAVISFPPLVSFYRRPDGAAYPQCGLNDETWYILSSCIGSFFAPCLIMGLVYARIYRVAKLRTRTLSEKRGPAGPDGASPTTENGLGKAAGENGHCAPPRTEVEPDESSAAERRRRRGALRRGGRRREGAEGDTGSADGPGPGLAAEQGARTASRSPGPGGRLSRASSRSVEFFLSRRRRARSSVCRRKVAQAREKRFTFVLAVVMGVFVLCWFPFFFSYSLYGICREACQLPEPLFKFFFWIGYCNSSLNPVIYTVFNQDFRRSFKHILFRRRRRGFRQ
T1 sequence (P19328 whole entry): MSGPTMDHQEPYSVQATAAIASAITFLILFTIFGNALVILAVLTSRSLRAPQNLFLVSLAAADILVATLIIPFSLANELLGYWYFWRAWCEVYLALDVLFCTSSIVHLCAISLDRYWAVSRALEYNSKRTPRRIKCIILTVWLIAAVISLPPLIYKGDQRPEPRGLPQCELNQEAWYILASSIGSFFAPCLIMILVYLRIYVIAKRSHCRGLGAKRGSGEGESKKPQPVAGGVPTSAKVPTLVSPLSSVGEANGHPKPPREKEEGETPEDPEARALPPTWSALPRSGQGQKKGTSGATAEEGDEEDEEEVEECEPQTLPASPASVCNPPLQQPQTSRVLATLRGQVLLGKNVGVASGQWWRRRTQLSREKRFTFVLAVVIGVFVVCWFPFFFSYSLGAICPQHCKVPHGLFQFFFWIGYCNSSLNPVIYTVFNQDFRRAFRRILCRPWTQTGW
T1 sequence (P22909 whole entry): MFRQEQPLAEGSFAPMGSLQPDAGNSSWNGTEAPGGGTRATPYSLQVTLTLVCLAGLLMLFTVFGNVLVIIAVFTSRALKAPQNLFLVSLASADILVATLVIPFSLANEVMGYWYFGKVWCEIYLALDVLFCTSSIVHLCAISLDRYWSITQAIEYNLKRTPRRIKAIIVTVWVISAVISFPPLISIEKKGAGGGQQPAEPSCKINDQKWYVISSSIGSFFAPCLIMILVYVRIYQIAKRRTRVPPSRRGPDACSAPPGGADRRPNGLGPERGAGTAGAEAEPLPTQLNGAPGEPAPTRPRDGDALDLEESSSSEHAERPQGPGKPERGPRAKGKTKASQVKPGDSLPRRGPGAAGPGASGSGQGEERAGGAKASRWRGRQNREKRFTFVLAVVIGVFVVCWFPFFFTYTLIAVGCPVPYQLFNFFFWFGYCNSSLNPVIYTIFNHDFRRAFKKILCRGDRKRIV
Outline: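 Male rat cortex homogenised in ice-cold 50 mM Tris/HCl (pH 7.7 at 25 °C), washed by three 50,000 × g spins. Membranes incubated with [3H]clonidine (final 2.0 nM) and 5 test concentrations over a 16-fold range, 25 °C for 30 min. Bound ligand collected by vacuum filtration onto GF/B filters and counted by scintillation. Nonspecific binding defined with 2 μM phentolamine. Run in quadruplicate; IC50 by log-probit, Ki by Cheng-Prusoff.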

[2] = Dissociation constant, pKa of the compound; assay type: physicochemical
[3] = target: T2, Phenylethanolamine N-methyltransferase (Homo sapiens, UniProt P11086); assay: Binding affinity to human PNMT
T2 sequence (P11086 whole entry): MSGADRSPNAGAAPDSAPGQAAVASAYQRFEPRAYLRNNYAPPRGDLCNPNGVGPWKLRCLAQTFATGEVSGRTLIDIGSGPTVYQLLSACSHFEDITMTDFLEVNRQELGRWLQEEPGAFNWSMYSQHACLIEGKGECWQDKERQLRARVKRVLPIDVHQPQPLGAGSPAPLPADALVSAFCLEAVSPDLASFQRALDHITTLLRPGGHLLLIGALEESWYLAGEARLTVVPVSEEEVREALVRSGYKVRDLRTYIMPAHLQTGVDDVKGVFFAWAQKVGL

| Structure (SMILES) | Ki [1] | pKa [2] | Ki [3] |
| --- | --- | --- | --- |
| NS(=O)(=O)c1ccc2c(c1)CNC(C(F)F)C2 (stereo not drawn) | > 1000 µM | – | – |
| O=[N+]([O-])c1ccc2c(c1)CNC(C(F)F)C2 (racemic) | > 1000 µM | 5.83 | – |
| FC(F)C1Cc2ccc(C(F)(F)F)cc2CN1 (racemic) | 190 µM | – | – |
| O=S(=O)(Nc1ccc(Cl)cc1)c1ccc2c(c1)CNC(C(F)F)C2 (racemic) | > 1000 µM | – | – |
| CCCCNS(=O)(=O)c1ccc2c(c1)CNC(C(F)F)C2 (racemic) | > 1000 µM | – | – |
| O=[N+]([O-])c1ccc(NS(=O)(=O)c2ccc3c(c2)CNC(C(F)F)C3)cc1 (racemic) | > 1000 µM | – | – |
| CCNS(=O)(=O)c1ccc2c(c1)CNC(C(F)F)C2 (racemic) | > 1000 µM | – | – |
| N#Cc1ccc2c(c1)CNC(C(F)F)C2 (racemic) | > 1000 µM | – | – |
| CS(=O)(=O)c1ccc2c(c1)CNC(C(F)F)C2 (racemic) | 2500 µM | – | – |
| FC(F)C1Cc2ccc(I)cc2CN1 (racemic) | > 1000 µM | – | – |
| O=S(=O)(NCC(F)(F)F)c1ccc2c(c1)CNC(C(F)(F)F)C2 (racemic) | > 1000 µM | – | – |
| CCCNS(=O)(=O)c1ccc2c(c1)CNC(C(F)F)C2 (racemic) | > 1000 µM | – | – |
| O=S(=O)(Nc1ccc(Cl)cc1)c1ccc2c(c1)CNC(C(F)(F)F)C2 (racemic) | > 1000 µM | – | – |
| COCCCNS(=O)(=O)c1ccc2c(c1)CNC(C(F)F)C2 (racemic) | > 1000 µM | – | – |
| COCCCNS(=O)(=O)c1ccc2c(c1)CNC(C(F)(F)F)C2 (racemic) | > 1000 µM | – | – |
| O=S(=O)(NCC(F)(F)F)c1ccc2c(c1)CNC(C(F)F)C2 (racemic) | > 1000 µM | – | – |
| FC(F)C1Cc2ccccc2CN1 (racemic) | 150 µM | 6.42 | – |
| FC(F)C1Cc2ccc(Br)cc2CN1 (racemic) | 230 µM | 6.12 | – |
| O=[N+]([O-])c1ccc(NS(=O)(=O)c2ccc3c(c2)CNC(C(F)(F)F)C3)cc1 (racemic) | > 1000 µM | – | 110 µM |
